Assay results from different studies.
Protocols differ between the studies behind these lines.
Target: Inhibitor of nuclear factor kappa-B kinase subunit alpha (CHUK, Homo sapiens, UniProt O15111)
One construct used (O15111 1-745): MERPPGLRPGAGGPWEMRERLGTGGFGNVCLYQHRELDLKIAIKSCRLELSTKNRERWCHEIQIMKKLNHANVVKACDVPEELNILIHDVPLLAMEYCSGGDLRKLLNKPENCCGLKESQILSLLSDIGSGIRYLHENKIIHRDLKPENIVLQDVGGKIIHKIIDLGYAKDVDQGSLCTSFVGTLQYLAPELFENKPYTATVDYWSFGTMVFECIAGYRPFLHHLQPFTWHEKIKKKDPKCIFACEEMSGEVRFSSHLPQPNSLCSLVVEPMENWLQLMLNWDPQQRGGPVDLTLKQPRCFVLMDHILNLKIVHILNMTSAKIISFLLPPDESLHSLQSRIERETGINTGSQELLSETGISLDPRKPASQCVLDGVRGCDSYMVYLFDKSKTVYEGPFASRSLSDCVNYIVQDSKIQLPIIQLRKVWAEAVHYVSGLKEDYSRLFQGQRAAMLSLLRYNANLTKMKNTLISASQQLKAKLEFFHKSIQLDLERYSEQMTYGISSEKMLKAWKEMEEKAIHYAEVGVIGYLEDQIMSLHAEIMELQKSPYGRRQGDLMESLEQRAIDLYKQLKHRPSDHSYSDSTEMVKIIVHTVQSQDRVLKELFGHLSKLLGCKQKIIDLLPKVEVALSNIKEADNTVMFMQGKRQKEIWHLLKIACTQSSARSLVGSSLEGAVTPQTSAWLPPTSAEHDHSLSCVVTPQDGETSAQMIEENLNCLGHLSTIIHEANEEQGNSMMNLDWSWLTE

| SMILES | assay | conditions | endpoint | value |
| --- | --- | --- | --- | --- |
| CC(C)(C)c1nc2c(s1)c1nc(N)ncc1c1ccc(NS(=O)(=O)c3c(F)cccc3F)c(F)c12 | enzyme activity, inhibitor, radiometric | 1 µM | remaining activity | 88% |
| Cc1ccc(C(=O)NCc2ccsc2)cc1C#Cc1cn(C(C)C)c2ncnc(N)c12 | enzyme activity, inhibitor | 1 µM | activity vs control | 102% |
| Cc1ccc(NC(=O)c2ccc(CN3CCN(C)CC3)cc2)cc1Nc1nc(-c2cccnc2)cs1 | cell-free assay | 0.5 µM | remaining signal | 96.2% |
| C[C@H](NC(=O)c1cnc2n1[C@](C)(Cc1ccc(C#N)cc1)C(=O)N2c1cc(Cl)c(F)c(Cl)c1)C(=O)NC1(c2ccccn2)CC1 | cell-free assay, competition with immobilised ligand | 1 µM | remaining binding | 100% |
| CCCS(=O)(=O)Nc1ccc(F)c(C(=O)c2c[nH]c3ncc(-c4ccc(Cl)cc4)cc23)c1F | enzyme activity, inhibitor | 1 µM | inhibition | < 10% |
| O=C(NCc1ncc(C(F)(F)F)cc1Cl)c1ccc2c(c1)C1(CCS(=O)(=O)CC1)[C@H](C1CC1)N2S(=O)(=O)c1ccc(F)cc1 | cell-free assay, competition with immobilised ligand | 1 µM | remaining binding | 77% |
| Nc1ncnc2occ(-c3ccc(NC(=O)Nc4cc(C(F)(F)F)ccc4F)cc3)c12 | enzyme activity, inhibitor | 20 µM | remaining activity | 0% |
| CNC(=O)c1cc(Oc2ccc(NC(=O)Nc3ccc(Cl)c(C(F)(F)F)c3)cc2)ccn1 | enzyme activity, inhibitor | 10 µM | inhibition | -35% |
| O=C(Nc1nccs1)C(c1cc(F)ccc1O)N1Cc2ccccc2C1=O (stereo not drawn) | enzyme activity, inhibitor | 1 µM | inhibition | 16% |
| CCC(=O)N[C@@H]1CC[C@H](C(=O)N(C)c2ccc(-c3nc4ccccc4o3)cc2)C1 | cell-free assay, competition with immobilised ligand | 1 µM | remaining binding | 100% |
| Cc1ccc(Nc2nccc(N(C)c3ccc4c(C)n(C)nc4c3)n2)cc1S(N)(=O)=O | cell-free assay, inhibitor | 0.5 µM | remaining signal | 99.4% |
| Cc1sc(C(=O)NC2COC2)cc1-n1cc(NC(=O)Nc2c(F)cccc2Cl)cn1 | enzyme activity, inhibitor | 10 µM | remaining activity | 101% |
| O=C(N1CCS(=O)(=O)CC1)N1C[C@H](c2ccc(OC(F)(F)F)cc2)C[C@H](c2nc(C3CC3)no2)C1 | cell-free assay, competition with immobilised ligand | 1 µM | remaining binding | 97% |
| CC/C(=N\NC(=O)NCc1cccc(O)c1)c1ccc(O)c(C)c1O | enzyme activity, inhibitor | 0.1 µM | inhibition | 0.7% |
| CCN(CC)c1ccc(C2=NNC(=O)CC2C)cc1[N+](=O)[O-] (stereo not drawn) | enzyme activity, inhibitor | 10 µM | remaining activity | 109% |
| O=C1Nc2ccc(Cl)cc2C1=Cc1cc(Cl)c(O)c(Cl)c1 | cell-free assay | 0.5 µM | remaining signal | 97% |
| Cc1c(C(=O)O)cc(-c2ccc(C3CCNCC3)cc2)c2ccc(-c3ccc(C(F)(F)F)cc3)cc12 | cell-free assay, competition with immobilised ligand | 1 µM | remaining binding | 98% |
| Cc1cnc(NC2CCOCC2)nc1-n1cnc(C(=O)NC(CN)c2cc(F)cc(Cl)c2)c1 (stereo not drawn) | enzyme activity, inhibitor, radiometric | 1 µM | remaining activity | 92% |
| CN([C@@H]1CCc2c(CC(=O)O)c3cc(S(C)(=O)=O)ccc3n2C1)S(=O)(=O)c1ccc(F)cc1 | cell-free assay, competition with immobilised ligand | 1 µM | remaining binding | 100% |
| CCN(CC)CCNC(=O)c1c(C)[nH]c(/C=C2\C(=O)Nc3ccc(F)cc32)c1C | enzyme activity, inhibitor | 0.3 µM | inhibition | -1% |
| c1ccc(CNc2nc(N3CCOc4ccccc43)nc3c2CCCC3)cc1 | target engagement in cells, inhibitor, chemoproteomics | 20 mM | inhibition | 10.8% |
| CN(C)c1ncnc(-c2ccc3nc(Nc4cc(CN5CCN(C(=O)CC(F)(F)F)CC5)ccn4)[nH]c3c2)c1Cl | cell-free assay, competition with immobilised ligand | 1 µM | remaining binding | 69% |
| CNCc1ccc(-c2cc(-c3nc(-c4ccc(S(=O)(=O)C(C)C)cc4)cnc3N)on2)cc1 | enzyme activity, inhibitor | 2 µM | inhibition | 36% |
| CCCOc1ccc(OC)c(F)c1C(=O)c1ccc(C(=O)N[C@@H]2CNC[C@H]2NC(=O)c2ccc3[nH]ncc3c2)cc1 | enzyme activity, inhibitor | 10 µM | remaining activity | 83% |
